Test results as given in ChEMBL document CHEMBL4390691, “Discovery of 1,3-dihydro-2H-imidazo[4,5-c]quinolin-2-ones based novel, potent and PI3Kδ selective inhibitors” (Bioorg Med Chem Lett, 2019).
Activity calls are given as the source filed them. The rule behind the calls is not given here.

Experiments:
[1] = target: T1, Phosphatidylinositol 4,5-bisphosphate 3-kinase catalytic subunit delta isoform (Homo sapiens, UniProt O00329); assay: Inhibition of human PI3Kdelta using PIP2 as substrate after 1 hr
T1 sequence (O00329 whole entry): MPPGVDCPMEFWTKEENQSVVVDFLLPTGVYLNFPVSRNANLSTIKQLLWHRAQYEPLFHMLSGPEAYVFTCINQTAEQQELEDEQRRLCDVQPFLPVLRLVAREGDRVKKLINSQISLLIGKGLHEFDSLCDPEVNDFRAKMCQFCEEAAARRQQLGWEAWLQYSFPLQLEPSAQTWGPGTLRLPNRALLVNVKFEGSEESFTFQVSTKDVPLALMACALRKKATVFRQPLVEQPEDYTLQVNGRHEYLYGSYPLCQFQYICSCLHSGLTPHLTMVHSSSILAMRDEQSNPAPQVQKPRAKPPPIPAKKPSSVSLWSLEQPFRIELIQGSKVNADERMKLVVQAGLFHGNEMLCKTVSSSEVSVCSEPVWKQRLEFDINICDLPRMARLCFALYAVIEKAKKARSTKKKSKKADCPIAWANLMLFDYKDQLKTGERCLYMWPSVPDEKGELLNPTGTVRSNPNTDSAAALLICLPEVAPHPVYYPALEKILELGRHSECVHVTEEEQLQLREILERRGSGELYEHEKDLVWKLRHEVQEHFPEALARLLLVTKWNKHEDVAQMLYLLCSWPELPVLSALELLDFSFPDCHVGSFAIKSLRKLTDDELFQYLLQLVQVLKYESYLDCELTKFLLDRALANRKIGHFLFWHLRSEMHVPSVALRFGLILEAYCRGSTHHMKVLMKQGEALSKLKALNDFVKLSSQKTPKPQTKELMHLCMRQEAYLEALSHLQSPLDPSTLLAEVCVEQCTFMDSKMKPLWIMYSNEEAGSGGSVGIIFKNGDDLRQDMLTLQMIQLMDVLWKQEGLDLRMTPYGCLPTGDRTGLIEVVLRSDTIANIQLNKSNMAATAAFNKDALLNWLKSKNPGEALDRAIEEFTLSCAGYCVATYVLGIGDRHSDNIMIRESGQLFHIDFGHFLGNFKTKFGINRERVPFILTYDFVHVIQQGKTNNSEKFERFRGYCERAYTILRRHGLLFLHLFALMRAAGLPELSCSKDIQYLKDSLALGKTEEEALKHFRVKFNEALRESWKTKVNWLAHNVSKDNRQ

[2] = Tmax in C57BL/6J mouse at 3 mg/kg, po measured up to 30 hrs by LC-MS/MS analysis; assay type: ADME, organism-based; conditions: in vivo
Summary of the method: (§1)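 Male C57BL/6J mice (n = 6) received single doses of 3 mg/kg po or 1 mg/kg iv. Plasma concentrations were measured by LC-MS. Values are mean ± SD. Oral bioavailability (%F) was calculated from the ratio to iv AUC.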

[3] = AUC (0 to infinity) in C57BL/6J mouse 3 mg/kg, po measured up to 30 hrs by LC-MS/MS analysis; assay type: ADME, organism-based; design: dose 3 mg/kg, route oral, time infinity; conditions: in vivo
Summary of the method: (§2)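 Single-dose PK in male C57BL/6J mice (n = 6), dosed 1 mg/kg iv or 3 mg/kg orally. Plasma drug levels were measured by LC-MS, and PK parameters (Tmax, Cmax, t1/2, Cl, AUC, %F) were derived. Values are given as mean ± SD. Oral bioavailability was calculated against the iv AUC.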

[4] = Cmax in C57BL/6J mouse at 3 mg/kg, po measured up to 30 hrs by LC-MS/MS analysis; assay type: ADME, organism-based; design: dose 3 mg/kg, route oral; conditions: in vivo; summary of the method: as §1
[5] = Clearance in C57BL/6J mouse at 1 mg/kg, iv measured up to 30 hrs by LC-MS/MS analysis; assay type: ADME, organism-based; conditions: in vivo; summary of the method: as §1
[6] = AUC (0 to infinity) in C57BL/6J mouse 1 mg/kg, iv measured up to 30 hrs by LC-MS/MS analysis; assay type: ADME, organism-based; design: dose 1 mg/kg, time infinity, route intravenous; conditions: in vivo; summary of the method: as §2
[7] = Half life in C57BL/6J mouse at 3 mg/kg, po measured up to 30 hrs by LC-MS/MS analysis; assay type: ADME, organism-based; conditions: in vivo; summary of the method: as §1
Mus musculus = assay: Antiarthritic activity in complete Freund's adjuvant-induced DBA1/J mouse arthritis model assessed as inhibition in clinical arthritis score at 60 mg/kg, po administered for 14 days relative to control; assay type: functional, organism-based; conditions: in the assay text read “4 weeks” for “14 days”
Summary of the method: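 Male DBA1j mice had arthritis induced with a collagen mixture and were enrolled once clinical signs appeared. Animals were split into four groups of eight: vehicle, a positive control and two doses of test compound. Treatment ran four weeks. The read-out was percentage inhibition of clinical arthritis score versus the vehicle group.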

[8] = Oral bioavailability in C57BL/6J mouse at 3 mg/kg measured up to 30 hrs by LC-MS/MS analysis; assay type: ADME, organism-based; conditions: in vivo; summary of the method: as §1
[9] = Toxicity in DBA1/J mouse assessed as reduction in body weight at 60 mg/kg, po […] measured thrice per week; assay type: organism-based; conditions: in vivo, 336 h

COc1ccc(Cn2c(=O)n(C)c3c4cc(-c5cnc(OC)c(NS(=O)(=O)C6CC6)c5)ccc4ncc32)cc1
IC50 [1]: 5.9 nM

COc1ccc(Cn2c(=O)n(C)c3c4cc(-c5ccc(OC)nc5)ccc4ncc32)cc1
IC50 [1]: 11.4 nM

COc1ccc(Cn2c(=O)n(C)c3c4cc(-c5cnc(OC)c(C)c5)ccc4ncc32)cc1
IC50 [1]: 11.1 nM

COc1ccc(Cn2c(=O)n(C)c3c4cc(-c5cnc(OC)c(NS(=O)(=O)C(C)C)c5)ccc4ncc32)cc1
IC50 [1]: 6.2 nM

Cn1c(=O)n(-c2ccc(C(C)(C)C#N)cc2)c2c3cc(-c4cnc5ccccc5c4)ccc3ncc21 [DACTOLISIB]
Tmax [2]: 0.21 h | AUC [3]: 244 ng·h/mL | Cmax [4]: 274 ng/mL | clearance [5]: 72.5 mL/min/kg | AUC [6]: 215 ng·h/mL | half-life [7]: 1.88 h | inhibition (Mus musculus): Active | bioavailability [8]: 37.8% | Activity [9]: Toxic

CC(C)c1ccc(Cn2c(=O)n(C)c3c4cc(-c5cnc6ccccc6c5)ccc4ncc32)cc1
IC50 [1]: 28.3 nM
